{"data": "Measured values of several laboratories"}
{"SMILES": "CO[C@H]1/C=C/O[C@@]2(C)Oc3c(C)c(O)c4c(O)c(c(/C=N/N5CCN(C6CCCC6)CC5)c(O)c4c3C2=O)NC(=O)/C(C)=C\\C=C\\[C@H](C)[C@H](O)[C@@H](C)[C@@H](O)[C@@H](C)[C@H](OC(C)=O)[C@@H]1C", "tested on": "Plasmodium falciparum", "assay": "parasite growth", "system": "DD2", "conditions": "drug-resistant strain, blood stage", "measurement": "IC50", "value": "1980 nM"}
{"SMILES": "CC(C)C[C@H](NC(=O)[C@H](CC(C)C)NC(=O)[C@H](CCCCN)NC(=O)[C@H](CCCCN)NC(=O)[C@H](CC(C)C)NC(=O)[C@H](CC(C)C)NC(=O)[C@H](CCCCN)NC(=O)[C@H](CCCCN)NC(=O)[C@H](CC(C)C)NC(=O)[C@H](CC(C)C)NC(=O)[C@H](CCCCN)NC(=O)[C@H](CCCCN)NC(=O)[C@H](CCC(=O)O)NC(=O)[C@@H](N)CC(C)C)C(N)=O", "tested on": "HCCC9810", "assay": "cell growth or viability, CCK-8", "measurement": "IC50", "value": "6960 nM"}
{"SMILES": "C[C@@H]1CC[C@H]2[C@@H](C)C(=O)O[C@@H]3O[C@@]4(C)CC[C@@H]1[C@]32OO4", "tested on": "Plasmodium falciparum", "assay": "parasite growth", "system": "DD2", "conditions": "drug-resistant strain, blood stage", "measurement": "IC50", "value": "8.9 nM"}
{"SMILES": "CCN1CCN(Cc2ccc(Nc3nc4ccc(Oc5ccnc(NC(=O)C6CCN(C)CC6)c5)cc4n3C)cc2C(F)(F)F)CC1", "tested on": "Plasmodium falciparum", "assay": "parasite growth, SYBR Green", "system": "DD2", "conditions": "blood stage", "measurement": "EC50", "value": "116 nM"}
{"SMILES": "CC(C)C[C@H](NC(=O)[C@H](CC(C)C)NC(=O)[C@H](CCCCN)NC(=O)[C@H](CCCCN)NC(=O)[C@H](CCC(=O)O)NC(=O)[C@H](CC(C)C)NC(=O)[C@H](CCCCN)NC(=O)[C@H](CCCCN)NC(=O)[C@H](CC(C)C)NC(=O)[C@H](CC(C)C)NC(=O)[C@H](CCCCN)NC(=O)[C@H](CCCCN)NC(=O)[C@H](CC(C)C)NC(=O)[C@@H](N)CC(C)C)C(N)=O", "tested on": "HCCC9810", "assay": "cell growth or viability, CCK-8", "measurement": "IC50", "value": "8320 nM"}
{"SMILES": "N=C(CC(O)c1cc2c(F)cc(F)cc2c2cc(C(F)(F)F)ccc12)Nc1nc2ccccc2[nH]1 (stereo not drawn)", "tested on": "Plasmodium falciparum", "assay": "parasite growth, ELISA", "system": "3D7", "conditions": "72 h, blood stage", "measurement": "IC50", "value": "5590 nM"}
{"SMILES": "COc1ccc2cc1Oc1ccc(cc1)C[C@H]1c3c(cc4c(c3Oc3cc5c(cc3OC)CCN(C)[C@@H]5C2)OCO4)CCN1C", "tested on": "Plasmodium falciparum", "assay": "parasite growth", "system": "K1", "conditions": "drug-resistant strain, blood stage", "measurement": "IC50", "value": "91.4 nM"}
{"SMILES": "Cc1cccc(F)c1NC(=N)CC(O)c1cc2c(F)cc(F)cc2c2cc(C(F)(F)F)ccc12 (stereo not drawn)", "tested on": "Plasmodium falciparum", "assay": "parasite growth, ELISA", "system": "3D7", "conditions": "72 h, blood stage", "measurement": "IC50", "value": "13.2 nM"}
{"SMILES": "CO[C@H]1C[C@H](O[C@@H]2/C(C)=C/C[C@@H]3C[C@@H](C[C@]4(CC[C@H](C)[C@@H](C5CCCCC5)O4)O3)OC(=O)[C@@H]3C=C(C)/C(=N/O)[C@H]4OC/C(=C\\C=C\\[C@@H]2C)[C@]43O)O[C@@H](C)[C@@H]1O", "tested on": "Plasmodium falciparum", "assay": "parasite growth", "system": "K1", "conditions": "drug-resistant strain, blood stage", "measurement": "IC50", "value": "311 nM"}
{"SMILES": "N=C(CC(O)c1cc2c(F)cc(F)cc2c2cc(C(F)(F)F)ccc12)NC1CC(F)(F)C1 (stereo not drawn)", "tested on": "Plasmodium falciparum", "assay": "parasite growth, ELISA", "system": "3D7", "conditions": "72 h, blood stage", "measurement": "IC50", "value": "80.2 nM"}
{"SMILES": "N.N.[Cl][Pt][Cl]", "tested on": "RS4-11", "assay": "cell growth or viability, ATP luminescence", "conditions": "72 h", "measurement": "IC50", "value": "610 nM"}
{"SMILES": "N=C(CC(O)c1cc2c(F)cc(F)cc2c2cc(C(F)(F)F)ccc12)Nc1nnc(-c2ccc(F)cc2)o1 (stereo not drawn)", "tested on": "Plasmodium falciparum", "assay": "parasite growth, ELISA", "system": "3D7", "conditions": "72 h, blood stage", "measurement": "IC50", "value": "> 37000 nM"}
{"SMILES": "CCN(CC)CCOc1ccc2c(c1)C(=O)c1cc(OCCN(CC)CC)ccc1-2", "tested on": "Plasmodium falciparum", "assay": "parasite growth", "system": "DD2", "conditions": "drug-resistant strain, blood stage", "measurement": "IC50", "value": "556 nM"}
{"SMILES": "COc1cc(NC(=N)CC(O)c2cc3c(F)cc(F)cc3c3cc(C(F)(F)F)ccc23)ccc1Br (stereo not drawn)", "tested on": "Plasmodium falciparum", "assay": "parasite growth, ELISA", "system": "3D7", "conditions": "72 h, blood stage", "measurement": "IC50", "value": "13.6 nM"}
{"SMILES": "CC(C)C[C@H](NC(=O)[C@H](CC(C)C)NC(=O)[C@H](CCCCN)NC(=O)[C@H](CCCCN)NC(=O)[C@H](CC(C)C)NC(=O)[C@H](CC(C)C)NC(=O)[C@H](CCCCN)NC(=O)[C@H](CCCCN)NC(=O)[C@H](CC(C)C)NC(=O)[C@H](CC(C)C)NC(=O)[C@H](CCCCN)NC(=O)[C@H](CCCCN)NC(=O)[C@H](CC(C)C)NC(=O)[C@@H](N)CCC(=O)O)C(N)=O", "tested on": "HCCC9810", "assay": "cell growth or viability, CCK-8", "measurement": "IC50", "value": "8870 nM"}
